Results on 13 molecules are retold here after ChEMBL document CHEMBL1133370, “N-(sulfonamido)alkyl[tetrahydro-1H-benzo[e]indol-2-yl]amines: potent antagonists of human neuropeptide Y Y5 receptor” (Bioorg Med Chem Lett, 2000).

This test addresses T1, Neuropeptide Y receptor type 5 (Homo sapiens, UniProt Q15761).
T1 sequence (Q15761 whole entry): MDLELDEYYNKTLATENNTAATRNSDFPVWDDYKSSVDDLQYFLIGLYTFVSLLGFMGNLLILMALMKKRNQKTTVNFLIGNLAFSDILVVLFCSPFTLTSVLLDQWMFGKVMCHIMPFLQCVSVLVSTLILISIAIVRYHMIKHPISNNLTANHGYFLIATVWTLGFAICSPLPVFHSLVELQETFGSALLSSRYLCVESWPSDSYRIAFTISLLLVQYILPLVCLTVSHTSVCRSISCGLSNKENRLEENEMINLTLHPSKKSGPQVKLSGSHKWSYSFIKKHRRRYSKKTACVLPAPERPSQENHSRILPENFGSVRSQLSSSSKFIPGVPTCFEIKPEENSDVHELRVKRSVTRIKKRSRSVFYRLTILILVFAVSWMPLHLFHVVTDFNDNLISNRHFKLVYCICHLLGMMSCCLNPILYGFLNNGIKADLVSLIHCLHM
The test can be described thus: Binding affinity for human Neuropeptide Y receptor type 5 in HEK293 cells. In kind it is cell-based. The gist of the method:
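Membranes from HEK293 cells stably transfected with human NPY5 cDNA, prepared in 20 mM HEPES buffer with NaCl, 0.22 mM KH2PO4, 1.3 mM CaCl2, 0.8 mM MgSO4, pH 7.4. Centrifuged, washed, membrane radioactivity gamma-counted. Non-specific binding with 300 nM NPY. IC50 is 50% inhibition of specific binding, averaged over ≥2 experiments.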

Structures are written as SMILES. Bounds are passed on as bounds.

`N[C@@H](CCCCNS(=O)(=O)c1ccccc1F)C(=O)NC1=NC2CCc3cc(F)ccc3C2C1` (stereo partly drawn): the IC50 worked out at 202 nM. This lies in the sub-micromolar range.
The figure for `COc1ccc2c(c1)CCC1N=C(NC(=O)[C@H]3CC[C@H](CNS(=O)(=O)c4ccccc4F)CC3)CC21` (stereo partly drawn) is 121 nM; for `O=S(=O)(NC[C@H]1CC[C@H](CNC2=NC3CCc4cc(Cl)ccc4C3C2)CC1)c1ccccc1` (stereo partly drawn) it is 54 nM; for `COc1ccc2c(c1)CCC1N=C(NC(C)=O)CC21` (stereo not drawn) it is over 1000 nM.
The figure for `O=C(NC1=NC2CCc3cc(Cl)ccc3C2C1)[C@H]1CC[C@H](CNS(=O)(=O)c2ccccc2)CC1` (stereo partly drawn) is 111 nM.
The figure for `COc1ccc2c(c1)CCC(NCCc1ccc(OC)c(OC)c1)C2Cc1ccccc1` (stereo not drawn) is about 1000 nM; for `COc1ccc2c(c1)CCC1N=C(NC[C@H]3CC[C@H](CNS(=O)(=O)c4ccccc4)CC3)CC21` (stereo partly drawn) it is 57 nM; for `COc1ccc2c(c1)CCC1N=C(NC[C@H]3CC[C@H](CNS(=O)(=O)c4ccccc4F)CC3)CC21` (stereo partly drawn) it is 35 nM.
`O=S(=O)(NC[C@H]1CC[C@H](CNC2=NC3CCc4ccccc4C3C2)CC1)c1ccccc1` (stereo partly drawn) returned a concentration for half-maximal inhibition (IC50) of 39 nM.
The figure for `O=C(NC1=NC2CCc3cc(O)ccc3C2C1)[C@H]1CC[C@H](CNS(=O)(=O)c2ccccc2)CC1` (stereo partly drawn) is 9 nM.
The figure for `COc1ccc2c(c1)CCC1N=C(NC(=O)[C@H]3CC[C@H](CNS(=O)(=O)c4ccccc4)CC3)CC21` (stereo partly drawn) is 91 nM.
On to `O=S(=O)(NC[C@H]1CC[C@H](CNC2=NC3CCc4cc(O)ccc4C3C2)CC1)c1ccccc1` (stereo partly drawn), for which the IC50 was found to be 1 nM. This IC50 lies about 91-fold lower than the previous one.
The figure for `O=C(NC1=NC2CCc3ccccc3C2C1)[C@H]1CC[C@H](CNS(=O)(=O)c2ccccc2)CC1` (stereo partly drawn) is 60 nM.

Usually IC50 stands for the midpoint of a concentration-inhibition curve.
